Assay results reported in ChEMBL document CHEMBL1151786, “Triphenylmethylamides (TPMAs): Structure-activity relationship of compounds that induce apoptosis in melanoma cells” (Bioorg Med Chem Lett, 2008).
Converted amounts (≈) assume the structure as drawn. The source made the active and inactive calls. No cut-off for these calls is given here.

Tests used:
SK-MEL-5 = test: Growth inhibition of human SK-MEL-5 cells after 72 hrs by SRB assay; assay type: functional, cell-based; conditions: SK-MEL-5, 72 h
Procedure, shortened: (§1)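 Melanoma cells were exposed to a range of compound concentrations for 72 h. Growth inhibition was read as biomass by sulforhodamine B staining. IC50 is the average of three separate occasions, given with standard deviation, from dose–response curves.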

UACC-62 = test: Growth inhibition of human UACC62 cells after 72 hrs by SRB assay; assay type: functional, cell-based; conditions: UACC-62, 72 h; procedure, shortened: as §1
HL-60 [1] = test: Cell cycle arrest in human HL60 cells assessed as accumulation at G1 phase at 20 uM after 6 hrs by flow cytometry using propidium iodide staining; assay type: functional, cell-based
Procedure, shortened: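 HL-60 cells were treated for 6 h with 20 µM compound or with vehicle alone. They were then stained with propidium iodide and analysed by flow cytometry for the percentage of cells in G0/G1, S and G2/M.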

U-937 [2] = test: Induction of early apoptosis in human U937 cells at 100 uM after 48 hrs by flow cytometry using FITC-conjugated annexin V and propidium iodide staining relative to control; assay type: functional
Procedure, shortened: (§2)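 U-937 cells were exposed for 48 h to 100 µM compound or to vehicle. Cells were stained with FITC-conjugated Annexin V to detect phosphatidylserine externalization and with propidium iodide to test membrane integrity, then quantified by flow cytometry. Quadrants were scored, with Annexin V-positive/propidium iodide-negative taken as early apoptotic.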

HL-60 [3] = test: Antiproliferative activity against human HL60 cells after 72 hrs by SRB assay; assay type: functional, cell-based; conditions: HL-60, 72 h
Procedure, shortened: (§3)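 Cancer cell lines were incubated with compound for 72 h. Growth or viability was measured by a method given in the supporting information. IC50 values are averages with standard deviations from three independent experiments.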

U-937 [4] = test: Antiproliferative activity against human U937 cells after 72 hrs by SRB assay; assay type: functional, cell-based; conditions: U-937, 72 h; procedure, shortened: as §3
MCF7 = test: Antiproliferative activity against human MCF7 cells after 72 hrs by SRB assay; assay type: functional, cell-based; conditions: MCF7, 72 h; procedure, shortened: as §3
PC-12 = test: Antiproliferative activity against rat PC12 cells after 72 hrs by SRB assay; assay type: functional, cell-based; conditions: PC-12, 72 h; procedure, shortened: as §3
[5] = Aqueous solubility in phosphate-buffered saline at pH 7.4; assay type: physicochemical; conditions: read-out: Stability
U-937 [6] = test: Induction of late apoptosis in human U937 cells at 100 uM after 48 hrs by flow cytometry using FITC-conjugated annexin V and propidium iodide staining relative to control; assay type: functional; procedure, shortened: as §2
U-937 [7] = test: Induction of apoptosis in human U937 cells assessed as viable cells at 100 uM after 48 hrs by flow cytometry using FITC-conjugated annexin V and propidium iodide staining relative to control; assay type: functional; conditions: U-937, 48 h, read-out: Activity; procedure, shortened: as §2
U-937 [8] = test: Induction of apoptosis in human U937 cells assessed as nonviable necrotic cells at 100 uM after 48 hrs by flow cytometry using FITC-conjugated annexin V and propidium iodide staining relative to control; assay type: functional; procedure, shortened: as §2

IC50 (SK-MEL-5) | SMILES | IC50 (UACC-62) | other results
5.5 µM | O=C(CCC(c1ccccc1)(c1ccccc1)c1ccccc1)NCCc1ccccc1 | 50 µM | –
6.7 µM | COC(=O)[C@@H](Cc1ccccc1)NC(=O)C(c1ccccc1)(c1ccc(O)cc1)c1ccc(O)cc1 | 20 µM | –
9 µM | O=C(NCCc1ccccc1)C(c1ccccc1)(c1ccccc1)c1cccs1 | 13 µM | –
5.4 µM | O=C(CCCC(c1ccccc1)(c1ccccc1)c1ccccc1)NCCc1ccccc1 | 26 µM | Activity (HL-60 [1]): Active
17 µM | O=C(CC(c1ccccc1)(c1ccccc1)c1ccccc1)NCCc1ccccc1 | 50 µM | –
8.1 µM | COC(=O)[C@@H](Cc1ccccc1)NC(=O)C(c1ccccc1)(c1ccccc1)c1ccc(O)cc1 | 21 µM | –
4.2 µM | O=C(NCCc1ccccc1)C(c1ccccc1)(c1ccccc1)c1ccc(O)c(O)c1 | 2.1 µM | Activity (HL-60 [1]): Active; Activity (U-937 [2]): 23.17%; IC50 (HL-60 [3]): 6.2 µM; IC50 (U-937 [4]): 5.9 µM; IC50 (MCF7): 8.1 µM; IC50 (PC-12): 85 µM; solubility [5]: 80 µM (≈ 33.9 µg/mL); Activity (U-937 [6]): 58.56%; viability at 100 µM (U-937 [7]): 5.48%; Activity (U-937 [8]): 12.79%
36 µM | O=C(NCCc1ccccc1)C(c1ccc(O)cc1)(c1ccc(O)cc1)c1ccc(O)cc1 | 71 µM | –
5.8 µM | COC(=O)[C@@H](Cc1ccccc1)NC(=O)CCCC(c1ccccc1)(c1ccccc1)c1ccccc1 | 45 µM | –
20 µM | COc1ccc(C(C(=O)NCCc2ccccc2)(c2ccc(OC)cc2)c2ccc(OC)cc2)cc1 | > 100 µM | –
12 µM | COC(=O)[C@@H](Cc1ccccc1)NC(=O)C(c1ccccc1)(c1ccccc1)c1cccs1 | 21 µM | –
13 µM | COC(=O)[C@@H](Cc1ccccc1)NC(=O)C(c1ccc(O)cc1)(c1ccc(O)cc1)c1ccc(O)cc1 | 27 µM | –
2.5 µM | COC(=O)[C@@H](Cc1ccccc1)NC(=O)CCC(c1ccccc1)(c1ccccc1)c1ccccc1 | 40 µM | IC50 (HL-60 [3]): 6 µM; IC50 (U-937 [4]): 6.8 µM; IC50 (MCF7): 6.1 µM; IC50 (PC-12): 74 µM
5.8 µM | O=C(NCCc1ccccc1)C(c1ccccc1)(c1ccccc1)c1ccccc1 | 8.3 µM | Activity (HL-60 [1]): Active; IC50 (HL-60 [3]): 7.7 µM; IC50 (U-937 [4]): 9.5 µM; IC50 (MCF7): 7.1 µM; IC50 (PC-12): 31 µM
23 µM | COC(=O)[C@@H](Cc1ccccc1)NC(=O)C1(c2ccccc2)c2ccccc2-c2ccccc21 | 27 µM | –
8.6 µM | O=C(NCCc1ccccc1)C(c1ccccc1)(c1ccc(O)cc1)c1ccc(O)cc1 | 47 µM | –
49 µM | COC(=O)[C@@H](Cc1ccccc1)NC(=O)C(c1ccc(OC)cc1)(c1ccc(OC)cc1)c1ccc(OC)cc1 | > 100 µM | –
8.1 µM | O=C(NCCc1ccccc1)C(c1ccccc1)(c1ccccc1)c1ccc(O)cc1 | 13 µM | –
5.7 µM | COC(=O)[C@@H](Cc1ccccc1)NC(=O)C(c1ccccc1)(c1ccccc1)c1ccccc1 | 14 µM | Activity (HL-60 [1]): Active; IC50 (HL-60 [3]): 7.3 µM; IC50 (U-937 [4]): 7.2 µM; IC50 (MCF7): 8 µM; IC50 (PC-12): 16 µM; solubility [5]: 20 µM (≈ 8.99 µg/mL)
24 µM | COC(=O)[C@@H](Cc1ccccc1)NC(=O)C(c1ccccc1)(c1ccc(OC)cc1)c1ccc(OC)cc1 | > 100 µM | –
20 µM | O=C(NCCc1ccccc1)C1(c2ccccc2)c2ccccc2-c2ccccc21 | 20 µM | –
14 µM | COc1ccc(C(C(=O)NCCc2ccccc2)(c2ccccc2)c2ccc(OC)cc2)cc1 | 20 µM | Activity (HL-60 [1]): Active
5.1 µM | COC(=O)[C@@H](Cc1ccccc1)NC(=O)CC(c1ccccc1)(c1ccccc1)c1ccccc1 | > 100 µM | –
6.1 µM | COC(=O)[C@@H](Cc1ccccc1)NC(=O)C(c1ccccc1)(c1ccccc1)c1ccc(OC)cc1 | 27 µM | –
29 µM | COc1ccc(C(C(=O)NCCc2ccccc2)(c2ccccc2)c2ccccc2)cc1 | 13 µM | Activity (HL-60 [1]): Active
